pIC50: −log10 of the molar value.
Key:
[1] = biological target: T1, 3-oxo-5-alpha-steroid 4-dehydrogenase 2 (Rattus norvegicus, UniProt P31214); assay: Inhibition of Steroid 5-alpha-reductase type 2 of rat ventral prostate (RVP); assay type: tissue-based, Prostate gland
T1 sequence (P31214 whole entry): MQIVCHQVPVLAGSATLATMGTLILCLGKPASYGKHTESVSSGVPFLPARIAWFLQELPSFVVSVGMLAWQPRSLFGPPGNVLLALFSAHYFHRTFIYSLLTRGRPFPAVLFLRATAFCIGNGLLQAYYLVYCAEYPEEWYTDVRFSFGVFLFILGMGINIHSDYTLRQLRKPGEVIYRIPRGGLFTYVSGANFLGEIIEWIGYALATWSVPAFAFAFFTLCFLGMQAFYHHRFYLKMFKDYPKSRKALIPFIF
In short: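 Type 2 source: rat ventral prostate homogenized in citrate buffer pH 5.5, 105000g pellet. About 250 μg protein incubated 30 min at 37 °C in 40 mM citrate pH 5.5 with 200 μM NADPH, 0.21 μM [1,2-³H]testosterone and 2% DMSO. NaOH stop, ether extraction, radio-HPLC of T/DHT. Result given as % inhibition at 10 μM or IC50, run in duplicate.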

[2] = biological target: T2, 3-oxo-5-alpha-steroid 4-dehydrogenase 1 (Homo sapiens, UniProt P18405); assay: In vitro inhibitory activity against Steroid 5-alpha-reductase type I of human DU 145 prostatic tumor cell line
T2 sequence (P18405 whole entry): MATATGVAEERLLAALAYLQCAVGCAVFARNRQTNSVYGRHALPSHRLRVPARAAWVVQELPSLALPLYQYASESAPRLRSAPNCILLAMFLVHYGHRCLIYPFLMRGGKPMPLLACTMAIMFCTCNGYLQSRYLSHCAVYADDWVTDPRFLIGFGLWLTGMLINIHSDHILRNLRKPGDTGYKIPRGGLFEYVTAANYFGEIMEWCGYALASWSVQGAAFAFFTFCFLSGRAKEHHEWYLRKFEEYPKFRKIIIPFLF
In short: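 Intact human prostatic carcinoma DU145 cells (type 1 enzyme source), seeded at 180 000 cells/well and left to adhere overnight, incubated 6 h at 37 °C in 5% CO2 with compound in DMSO in complete medium; substrate tritiated androstenedione 5 nM. Medium extracted with diethyl ether, steroids separated by radio-HPLC. Screened at 10 μM, duplicate; product formed as % of uninhibited control.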

[3] = biological target: T3, 3-oxo-5-alpha-steroid 4-dehydrogenase 1 (Rattus norvegicus, UniProt P24008); assay: Inhibition of Steroid 5-alpha-reductase type I from rat ventral prostate (RVP); assay type: tissue-based, Prostate gland
T3 sequence (P24008 whole entry): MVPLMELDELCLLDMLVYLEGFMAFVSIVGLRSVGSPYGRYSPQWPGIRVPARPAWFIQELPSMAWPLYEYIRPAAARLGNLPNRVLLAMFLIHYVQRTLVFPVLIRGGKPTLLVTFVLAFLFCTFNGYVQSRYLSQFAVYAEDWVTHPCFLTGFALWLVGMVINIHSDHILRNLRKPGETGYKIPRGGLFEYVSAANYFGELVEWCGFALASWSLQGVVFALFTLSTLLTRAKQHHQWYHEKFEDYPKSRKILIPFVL
In short: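 Rat ventral prostate 105000g pellet made in 20 mM phosphate pH 6.6 with […] and 1 mM DTT at 0–4 °C. About 250 μg protein incubated 30 min at 37 °C in 40 mM phosphate pH 6.6 with 200 μM NADPH, 0.21 μM [1,2-³H]testosterone and 2% DMSO. Ether extraction, radio-HPLC of T and DHT. % inhibition at 10 μM or IC50; duplicates.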

[4] = biological target: T4, 3-oxo-5-alpha-steroid 4-dehydrogenase 2 (Homo sapiens, UniProt P31213); assay: Inhibition of Steroid 5-alpha-reductase type 2 from human benign prostatic hyperplasia (BPH) tissue
T4 sequence (P31213 whole entry): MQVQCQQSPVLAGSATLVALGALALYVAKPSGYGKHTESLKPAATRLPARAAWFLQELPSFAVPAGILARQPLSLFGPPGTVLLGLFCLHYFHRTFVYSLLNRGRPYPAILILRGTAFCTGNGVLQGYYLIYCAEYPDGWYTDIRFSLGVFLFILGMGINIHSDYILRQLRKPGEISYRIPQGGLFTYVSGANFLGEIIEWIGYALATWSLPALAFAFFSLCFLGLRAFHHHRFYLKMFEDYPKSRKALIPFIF
In short: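 Human BPH prostate 105000g pellet (nuclei, mitochondria, microsomes) prepared in citrate buffer pH 5.5. Incubation of about 125 μg protein for 30 min at 37 °C in 40 mM citrate pH 5.5 with 100 μM NADPH, 0.21 μM [1,2-³H]testosterone and 2% DMSO. Reaction stopped with NaOH, steroids extracted with ether, T/DHT separated by radio-HPLC. Single 10 μM test or IC50; duplicates.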

Structure (SMILES): CC(C)(C)NC(=O)[C@H]1CC[C@H]2[C@@H]3CC[C@H]4NC(=O)C=C[C@]4(C)[C@H]3CC[C@]12C [FINASTERIDE]
- pIC50 [1]: 7.96
- pIC50 [2]: 7.39
- pIC50 [3]: 8.00
- pIC50 [4]: 8.30

— ChEMBL document CHEMBL1135527, “Synthesis and evaluation of 2'-substituted 4-(4'-carboxy- or 4'-carboxymethylbenzylidene)-N-acylpiperidines: highly potent and in vivo active steroid 5alpha-reductase type 2 inhibitors” (J Med Chem, 2002)
